PAFAH2 FP inh – PAFAH2 enzyme inhibitors, primary screen, biochemical, fluorescence polarization, human | Platelet-activating factor acetylhydrolase 2, cytoplasmic (Homo sapiens), Q99487 | recombinant PAFAH2, FP-rhodamine activity probe | inhibition, % at 3.39 µM | 340,000 tested, 0.99% active | AID 492956, 2010;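 active = inhibition above the mean over all tested compounds plus 3 SD, cut at about 30% in these data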;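 also: inhibitors block probe labeling of enzyme so polarization drops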
ASAP1 GAP inh – inhibitors of human ASAP1 ArfGAP activity, primary screen, biochemical, fluorescence polarization. Arf-GAP with SH3 domain, ANK repeat and PH domain-containing protein 1 (Homo sapiens), …. ASAP1-stimulated ARF1 GTP hydrolysis, GDP FP detection. inhibition, % at 16.5 µM. 360,000 tested, 0.19% active. AID 624377, 2012; in the data active = inhibition above about 25%
pPAFAH inh – pPAFAH enzyme inhibitors, primary screen, biochemical, fluorescence polarization, human; AID 463082, 2010; recombinant pPAFAH, FP-rhodamine probe fluorescence polarization; 330,000 tested, 1.5% active; inhibition, % at 3.39 µM; Platelet-activating factor acetylhydrolase (Homo sapiens), Q13093;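 active = inhibition above the mean inhibition across the screen plus 3 SD, cut at about 25% in these data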;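 also: inhibitors block binding of the rhodamine activity-based probe so polarization drops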
Target sequence (Q13093 whole entry, looked up): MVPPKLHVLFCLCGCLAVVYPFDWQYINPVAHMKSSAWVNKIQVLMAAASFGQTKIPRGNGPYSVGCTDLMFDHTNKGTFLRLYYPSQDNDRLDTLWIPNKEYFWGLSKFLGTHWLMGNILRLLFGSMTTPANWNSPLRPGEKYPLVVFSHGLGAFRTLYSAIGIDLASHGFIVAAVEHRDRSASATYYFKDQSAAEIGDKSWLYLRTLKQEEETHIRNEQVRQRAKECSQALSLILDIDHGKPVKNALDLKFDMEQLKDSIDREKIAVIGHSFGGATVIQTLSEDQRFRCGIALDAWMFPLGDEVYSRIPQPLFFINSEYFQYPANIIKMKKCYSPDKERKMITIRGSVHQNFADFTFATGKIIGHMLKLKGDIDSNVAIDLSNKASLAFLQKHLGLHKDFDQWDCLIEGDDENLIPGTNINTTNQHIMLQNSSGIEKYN
PAFAH1B3 FP inh – PAFAH1B3 enzyme inhibitors, primary screen, biochemical, fluorescence polarization, human; recombinant PAFAH1B3, FP-rhodamine probe; inhibition, % at 3.39 µM; 340,000 tested, 0.28% active; AID 492972, 2010;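 active = inhibition above the screen-wide average of all tested compounds plus 3 SD, cut at about 25% in these data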
ARFGAP1 inhibitor – inhibitors of rat ARFGAP1 GAP activity, primary screen, biochemical, fluorescence polarization, GDP tracer; ADP-ribosylation factor GTPase-activating protein 1 (Rattus norvegicus), Q62848; Arfgap1-stimulated ARF1 GTP hydrolysis, GDP FP detection; inhibition, % at 16.5 µM; 360,000 tested, 0.26% active;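 active = inhibition above a per-plate limit, mean inhibition of low control wells plus 3 SD, cut at about 25% in these data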
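Material: rat Arfgap1 catalytic domain, aa 1-136; also added: human ARF1(Δ1-17)-GTP substrate; compound dosing: one concentration, 16.5 µM, DMSO 1.26%; incubation: GTP hydrolysis reaction 2 h at 25 °C; measured by: Tracer-displacement fluorescence polarization with EDTA stop, 620/688 nm; evaluation: % inhibition from polarization; repeats: one replicate per compound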
PAFAH1B2 FP inh – PAFAH1B2 enzyme inhibitors, primary screen, biochemical, fluorescence polarization, human | inhibition, % at 3.39 µM | Platelet-activating factor acetylhydrolase IB subunit alpha2 (Homo sapiens), P68402 | 340,000 tested, 1.2% active | recombinant PAFAH1B2, FP-rhodamine activity probe;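 active = inhibition above the mean of all tested compounds plus 3 SD, cut at about 24% in these data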
Target sequence (P68402 whole entry, looked up): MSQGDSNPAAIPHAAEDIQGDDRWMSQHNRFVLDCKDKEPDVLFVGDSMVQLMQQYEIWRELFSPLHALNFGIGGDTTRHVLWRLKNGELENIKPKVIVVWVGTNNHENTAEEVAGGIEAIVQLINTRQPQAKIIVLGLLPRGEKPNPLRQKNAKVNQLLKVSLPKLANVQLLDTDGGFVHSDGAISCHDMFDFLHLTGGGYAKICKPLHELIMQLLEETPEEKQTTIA
Numbers stand for hits; - = inactive; . = no result shown. In the library only some 2.7% were active in any assay of this set; here they are far more common.

SMILES	PAFAH2 FP inh	ASAP1 GAP inh	pPAFAH inh	PAFAH1B3 FP inh	ARFGAP1 inhibitor	PAFAH1B2 FP inh
COc1ccc(-c2nc3c(C)cc(Br)cn3c2Cc2ccccc2C(F)(F)F)cc1OC	.	-	.	.	-	.
COC(=O)C1=C(C)N(C)C(=NCc2cccc(C(F)(F)F)c2)NC1c1ccc(C(F)(F)F)cc1 (stereo not given)	.	-	.	.	-	.
CCCCN(CCCNC(=O)C1CCN(S(=O)(=O)N2CCOCC2)CC1)c1ccccc1	-	-	28.2	-	-	-
Cc1cc(NC(=O)Cc2cn(C)c3ccccc23)ccc1Oc1cccnc1	.	-	.	.	-	.
Cc1ccc(-c2c(C(=O)NCc3ccccc3)oc(=O)c3ccccc23)cc1	-	-	32	-	-	-
CN(C)C(=O)NC1CCCCCCCCCCC1	-	-	-	-	-	36.4
O=C(Cc1c[nH]c2ccccc12)Nc1ccc(Nc2cccnc2)c(-c2ccc(Cl)c(Cl)c2)c1	.	-	.	.	-	.
O=C1[C@H](Oc2ccccc2)[C@@H](c2ccccc2)N1c1ccncc1	-	-	-	-	-	-
O=C(NNc1cc(Br)c(O)c(Br)c1)c1ccccc1	51.7	-	-	-	-	-
O=C(CCSc1ccc(Cl)cc1)N1CCCCCC1	-	-	-	-	-	66
CC(=O)OCC(=O)C1(O)CCC2C3CC(C)C4=CC(=O)C=CC4(C)C3C(O)CC21C (stereo not given)	.	-	.	.	-	.
O=C(Nc1nnc(-c2ccc3c(c2)CCCC3)o1)C1COc2ccccc2O1 (stereo not given)	-	-	30.9	-	-	-
CCc1cc2c(=O)c(-c3cscn3)coc2c(CN(C)C)c1O	-	-	27	-	-	-
Cc1ccc(C(=O)N2CCN(c3ccc(NC(=S)NC(=O)Cc4ccccc4)cc3)CC2)cc1	-	-	25.1	-	-	-
O=C(NCCC1=CCCCC1)C1CCCN(S(=O)(=O)c2cnc[nH]2)C1 (stereo not given)	-	-	-	-	-	26
COc1cc(CNc2ccc(N3CCCC3)cc2)ccc1OCc1ccccc1F	-	.	-	-	.	-
NS(=O)(=O)c1ccc(CCNC(=O)c2ccc(C(=O)c3ccccc3)cc2)cc1	-	-	-	-	-	-
COc1ccc(CCNC(=O)COC(=O)c2ccc(C)s2)cc1OC	-	-	-	-	-	-
C[n+]1c(-c2ccccc2)cc2c(=Cc3ccc([N+](=O)[O-])cc3)c3ccccc3n21	81	-	.	39	-	-
COC(=O)c1cc2c(c3c4cc(F)ccc4n(S(=O)(=O)c4ccc(C)cc4)c13)C(=O)N(Cc1ccccc1)C2	.	-	.	.	-	.
COc1ccccc1OCC(=O)NNC(=O)c1cccs1	-	-	-	-	-	-
CC(C)(C)S(=O)N1C[C@@H]2CC(=O)C(c3ccccc3)=C2[C@H]1CCO (stereo not given in full)	.	-	.	.	-	.
CCCC(=O)OC[C@H]1CN([C@H](C)c2ccccc2)S(=O)(=O)c2c(F)cccc2O1	.	-	.	.	-	.
O=[N+]([O-])c1cc(-c2cnc3ccccc3n2)ccc1Oc1ccc(F)cc1	-	-	-	-	-	58
C#CCN1C(=O)[C@]2(OC[C@@H]3Cc4ccccc4[C@@H]3C=C2C)c2ccccc21	.	-	.	.	-	.
SMILES	PAFAH2 FP inh	ASAP1 GAP inh	pPAFAH inh	PAFAH1B3 FP inh	ARFGAP1 inhibitor	PAFAH1B2 FP inh
Cc1c(NC(=O)c2cccc(NC(=O)COc3ccc(C#N)cc3)c2)c(=O)n(-c2ccccc2)n1C	-	-	.	-	-	-
CC(NC(=O)COC(=O)c1ccc2ccccc2n1)C1CC2CCC1C2 (stereo not given)	-	-	-	-	-	-
CCN(CC(=O)NCc1cccs1)c1ccc(S(=O)(=O)N2CCN(C)CC2)cn1	-	-	-	-	-	-
N#C/C(=C\c1cc(Cl)c(OCc2ccc(Cl)cc2)c(Cl)c1)C(N)=O	.	.	-	.	.	.
Cc1ccc(S(=O)(=O)CCC(=O)OCC(=O)N(C)CC(=O)Nc2ccc(F)cc2)cc1	-	-	-	-	-	-
CC(=O)OCC1=C(C(=O)O)N2C(=O)C(NC(=O)c3ccc(COc4cccc(Cl)c4Cl)o3)C2SC1 (stereo not given)	-	-	30	-	-	-
O=C(NCc1cccnc1)/C(=C/c1ccc(-c2cccc(C(F)(F)F)c2)o1)NC(=O)c1ccccc1	-	-	30	-	-	-
O=c1[nH][nH]c2c(N=Cc3ccccc3O)ccc(F)c12	62	.	.	61	.	40
CN1CCC(=O)N(CCSc2ccccc2)CC1	-	-	-	-	-	-
O=C(CNS(=O)(=O)c1ccc(F)cc1)N1CCCC1	.	-	-	.	-	.
O=S(=O)(c1ccc(Cl)cc1)N1CCN(C(=S)Nc2ccccc2F)CC1	-	-	-	-	-	24.8
COc1ccc(Cl)cc1NC(=O)c1nnn(CC(=O)Nc2ccc(OC)c(OC)c2)c1N	-	-	-	-	-	-
COc1ccc(-c2cscc2N)cc1	.	-	.	.	-	.
N/C(=N\OC(=O)CCc1ccccc1)c1ccc(Br)cc1	-	-	-	-	-	71
NNC(=O)c1nn(-c2ccccc2)cc1O	.	.	31	.	.	.
COc1cc(-c2nc(-c3ccc4c(c3)-c3ccccc3S4(=O)=O)c(-c3ccccc3)[nH]2)cc(OC)c1O	-	-	27	-	-	-
CN(C)CCNC(=O)c1cccc(-c2cnc3c(NC=O)cc(-c4ccc(F)cc4)cn23)c1	.	-	.	.	-	.
CCc1cccc(CC)c1NC(=O)CSc1nnc(C2CC2)n1C	-	-	-	-	-	-
O=C(Nc1nc(-c2cccs2)c(-c2ccccc2)s1)c1ccco1	-	-	-	-	34	-
Oc1ccc(C2=Nn3c(nnc3-c3ccco3)SC2)cc1O	49	-	32	50	-	29
O=C(CN1C(=O)CSc2ccc(S(=O)(=O)N3CCOCC3)cc21)NCCc1ccccc1	.	-	.	.	-	.
O=C1C2CCCCN2C(=O)N1CCCCN1CCN(c2cccc(Br)c2)CC1 (stereo not given)	-	-	28	-	-	-
CCCOC(=O)c1cc(-c2ccc(C=O)o2)ccc1Cl	-	-	-	-	-	-
CC(=O)N=Cc1c(C)c(C#N)c(=O)n(C)c1O	-	-	-	-	-	-
O=C1CCN(S(=O)(=O)c2ccc(Cl)cc2)CC1	-	-	-	-	-	25

Compound activity from PubChem BioAssay.
